Source: PubChem (several laboratories)
Only some compounds are listed: those with a hit (about 2.7% of all), similar ones and a draw of the others.
NR2E3 ag-1 – NR2E3 (human) agonism. inhibition of corepressor binding, % at 4.78 µM. AID 2300. GST-NR2E3/biotin-RetCOR TR-FRET, 1536-well. actives 0.12% (n = 320,000). Q9Y5X4;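 active = percent inhibition above the cutoff of mean plus 3 SD of all tested compounds, set per screening campaign, cut at about 20% in these data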;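 note: 0% = DMSO wells and 100% = biotin wells as full block of FRET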
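Format: 1536-well format; test system: GST-NR2E3 and biotin-RetCOR proteins; read-out basis: percent inhibition of TR-FRET ratio; timing: 5 h incubation at 4 °C; detection: time-resolved FRET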
Rev-erbA mod – Rev-erb alpha (human) modulation; P20393; activity, % at 10 µM; actives 0.79% (n = 370,000); Rev-erbα–FITC-DNA binding, fluorescence polarization, 90 min;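 active = activity above about 14%, limit read from the data; passing the limit was not always enough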;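 note: 0% = DMSO wells with 35 nM protein and 100% = DMSO wells with 750 nM protein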
Target sequence (P20393 whole entry, looked up): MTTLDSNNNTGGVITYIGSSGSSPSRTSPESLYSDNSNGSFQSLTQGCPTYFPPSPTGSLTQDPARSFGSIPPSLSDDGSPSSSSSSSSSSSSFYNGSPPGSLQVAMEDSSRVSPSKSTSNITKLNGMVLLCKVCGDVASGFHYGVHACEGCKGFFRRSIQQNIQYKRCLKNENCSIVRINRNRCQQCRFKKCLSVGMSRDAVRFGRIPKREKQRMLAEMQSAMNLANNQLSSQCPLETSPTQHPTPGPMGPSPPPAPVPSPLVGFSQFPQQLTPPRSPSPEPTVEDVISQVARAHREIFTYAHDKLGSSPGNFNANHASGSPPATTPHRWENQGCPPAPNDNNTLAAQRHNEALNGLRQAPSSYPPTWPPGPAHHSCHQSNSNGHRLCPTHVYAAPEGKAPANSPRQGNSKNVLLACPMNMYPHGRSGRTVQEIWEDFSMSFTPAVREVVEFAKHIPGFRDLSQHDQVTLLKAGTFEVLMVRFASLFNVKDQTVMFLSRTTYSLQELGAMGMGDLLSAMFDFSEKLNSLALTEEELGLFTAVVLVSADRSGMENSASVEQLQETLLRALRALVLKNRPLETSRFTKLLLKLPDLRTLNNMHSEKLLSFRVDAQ
MC4R antagonist – antagonists of human melanocortin 4 receptor (MC4R). MC4R-expressing cells, MTII-stimulated cAMP, LANCE TR-FRET. inhibition, % at 6.5 µM. P32245. actives 0.48% (n = 360,000). AID 540295;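 active = inhibition above its plate's cutoff, the mean of tested wells on that plate plus 3 SD, cut at about 29% in these data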;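 note: 0% = Melanotan II alone and 100% = Melanotan II plus saturating MCL0020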
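Assay system: U2OS cells stably expressing human melanocortin 4 receptor (MC4R) / Dosing: 6.5 µM / Timing: compound 30 min, challenge 1 h, detection 1 h / Measured by: Eu-cAMP/anti-cAMP TR-FRET, emission 671 nm / Replicates: singlicate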
PG9 binder – PG9 antibody binding by small molecule. TR-FRET gp120-PG9 antibody binding. inhibition, % at 6.7 µM. actives 0.43% (n = 360,000). AID 624416; in the data active = inhibition above about 8.5%
NR2E3 ag-2 – agonists of human NR2E3 nuclear receptor | inhibition of corepressor binding, % at 3.98 µM | Q9Y5X4 | AID 602229 | actives 0.35% (n = 360,000) | CHO-S Gal4-NCOR/VP16-NR2E3 two-hybrid, luciferase;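 active = inhibition above the mean of all tested compounds plus 3 SD, cut at about 70% in these data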;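 note: 0% = DMSO with NR2E3 transfected cells and 100% = cells lacking NR2E3 construct; higher means lower luciferase signal from less NR2E3 corepressor binding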
MC4R ag barr – agonists of human melanocortin 4 receptor (MC4R) beta-arrestin; P32245; U2OS MC4R beta-arrestin complementation, luminescence; percent of melanotan II response, DMSO zero; activation, % at 8.9 µM; actives 0.98% (n = 360,000); AID 540308;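 active = activation above a per-plate cutoff, the mean activation of sample wells on that plate plus 3 SD, cut at about 8% in these data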
The depositor's hits bear a star; . = no result shown.

SMILES | NR2E3 ag-1 | Rev-erbA mod | MC4R antagonist | PG9 binder | NR2E3 ag-2 | MC4R ag barr
NC(CCc1ccccc1)c1csc(NC(=O)Nc2cccc(C(F)(F)F)c2)n1 (centres undefined) | . | 3 | 11 | 0 | 9 | 8.8*
N#C/C(=N\Nc1cccc(Cl)c1)C(=O)c1ccccc1 | 5 | 1 | 2 | -2 | 102* | -1
COc1cc2[nH]c3c(N4CCN(c5ccc(Cl)cc5)CC4)ncnc3c2cc1OC | 1 | 1 | 20 | 0 | -27 | 12*
CN(CC(=O)Nc1ccc2c(c1)OCO2)S(=O)(=O)c1ccc2c(c1)CCC(=O)N2 | 3 | 0 | 6 | -1 | -15 | 0
CCCCC1=CC2=C(c3ccco3)C(=O)C(C)(OC(=O)c3ccc(OC)cc3)C(=O)C2=CN1CC(C)C (centres undefined) | 11 | 1 | 11 | 37* | -11 | 1
N=c1n(Cc2ccc(Cl)cc2)c2ccccc2n1CC(O)COc1ccccc1 (centres undefined) | -1 | 6 | -10 | -1 | 17 | 12*
N/C(Cc1ccc(Cl)c(Cl)c1)=N\OC(=O)c1cccs1 | -3 | -3 | -7 | -1 | 10 | 8.6*
O=C(Nc1nc2c(s1)CN(Cc1ccccc1)CC2)C1CCC1 | 3 | -3 | 17 | -1 | -15 | 4
Cc1ccc(Nc2n[nH]c(=S)s2)cc1F | . | -5 | 10 | 1 | -90 | -2
O=S(=O)(Nc1nc2ccccc2nc1Nc1cccc(S(=O)(=O)N2CCCCC2)c1)c1ccccc1 | 2 | 1 | 13 | 2 | -18 | 8.5*
CC1(C)CC2CC(C)(CN2C(=O)c2cc(-c3ccc(O)cc3)on2)C1 (centres undefined) | -1 | 4 | -8 | -1 | 0 | 8.9*
O=C(C[C@H]1C/C=C\C[C@H](NC(=O)OCC2c3ccccc3-c3ccccc32)C(=O)O[C@H](c2ccccc2)CNC1=O)N[C@H](CO)Cc1ccccc1 | . | . | 0 | . | -7 | 26*
COc1cccc(C(=O)COC(=O)c2ccc(NC(=O)c3ccccc3)cc2)c1 | -1 | -3 | 0 | -1 | -18 | 8.7*
Cc1cc(C=O)c(C)n1-c1cc(C(=O)O)cc(C(=O)O)c1 | 18 | -3 | 14 | -2 | -24 | -2
COCCNC(=S)N/N=C/c1ccc([N+](=O)[O-])cc1 | 2 | -1 | -1 | 0 | -22 | 0
COc1cc(C(=O)Nc2nc3ccccc3s2)ccc1OCc1c(C)noc1C | 1 | -1 | 10 | 11* | -49 | 2
COc1ccc(COc2ccsc2C(=O)Nc2ccc(Cl)cc2)cc1 | -1 | -1 | -7 | 5 | -28 | 8.7*
CCOC(=O)c1ccc(NC(=O)CCc2nc(-c3ccc(C)cc3)no2)cc1 | -2 | 1 | 14 | -2 | -2 | 9.7*
CC(=O)c1ccc(NC(=O)CSc2nc3[nH]ncc3c(=O)[nH]2)cc1 | 2 | 6 | -6 | 41* | -2 | -1
COc1ccc(CNC2CCCc3ccccc32)c(OC)c1 (centres undefined) | . | 8 | 3 | 3 | -10 | 2
O=C(COC(=O)c1n[nH]c2ccccc12)c1cccc(Br)c1 | 0 | 3 | -13 | 0 | -17 | 5
CCOC(=O)N/N=C/c1cn(Cc2ccc(F)cc2)c2ccccc12 | -2 | 0 | 1 | 1 | 7 | 4
COc1cc(/C=N/NC(=Nc2ccc(C)cc2)c2nc3ccccc3s2)ccc1O | 2 | 2 | 28 | 0 | 91* | 1
O=C(COC(=O)CC1CC2CCC1C2)Nc1cc([N+](=O)[O-])ccc1F (centres undefined) | 2 | 10 | -1 | -1 | -1 | 3
COC(=O)[C@H](CC(C)C)NC(=O)c1cc2c(cn1)[nH]c1ccccc12 | -2 | 1 | -10 | 2 | -2 | -2
SMILES | NR2E3 ag-1 | Rev-erbA mod | MC4R antagonist | PG9 binder | NR2E3 ag-2 | MC4R ag barr
CCOC(=O)N=Nc1c(O)n(CC(=O)OC)c2ccccc12 | -1 | -4 | -13 | -1 | 2 | 0
CC(C)(C)NC(=O)CSc1nc(-c2ccccc2)c(-c2ccccc2)[nH]1 | 0 | -2 | 14 | -3 | 14 | 8.8*
COc1ccccc1Oc1ccc(S(=O)(=O)N2CCCCC2C)cc1 (centres undefined) | 2 | 0 | 1 | -1 | 3 | 2
COc1cccc(Cn2c(NCc3ccco3)nc3c2c(=O)n(C)c(=O)n3C)c1 | 0 | 4 | . | -2 | . | .
CC(C)(C)C1CCC2(CC1)C(C#N)=C(SCC(=O)Nc1ccccc1)NC(=O)C2C#N (centres undefined) | -5 | -2 | 4 | 1 | 100* | 3
CC1CCC(C(C)C)C(OCC(O)CNC(C)(C)C)C1 (centres undefined) | 1 | -1 | -2 | 1 | -4 | -2
O=S(=O)(c1ccc(S(=O)(=O)N(Cc2ccccc2)Cc2ccco2)cc1)N1CCCC1 | 2 | 1 | -1 | 3 | 8 | 8.5*
CCOC(=O)c1c(C)[nH]c(C(=O)OCc2ccc(C)cc2)c1C | 3 | -4 | 16 | 1 | -121 | 0
CCOC(=O)C1CCN(S(=O)(=O)c2ccc(-c3ccc(=O)[nH]n3)o2)CC1 | 1 | 6 | 3 | -1 | -31 | -3
Cn1nc(C(=O)OCC(=O)Nc2cc(Cl)ccc2C#N)c2ccccc2c1=O | 1 | 3 | 6 | -1 | -42 | -3
CCc1nnc(NC(=O)CSc2nc(C3CCCCC3)nc3ccccc23)s1 | 4 | 7 | 13 | 16* | -11 | 1
CCOC(=O)c1cnn(-c2cc(Oc3ccccc3)ncn2)c1N | 3 | 3 | 4 | 0 | 2 | 0
Nc1c(-c2cccs2)cnn1-c1nc(-c2ccc(F)cc2)cs1 | 0 | -1 | -1 | 0 | -9 | 9.6*
O=C(COc1ccc(F)cc1)N1CCc2ccccc2C1 | -1 | 4 | -2 | -3 | -17 | -1
